≈ marks a conversion by molar mass, not a printed value.
Key:
[1] = target: Cystic fibrosis transmembrane conductance regulator (Homo sapiens, UniProt P13569); test: Inhibition of human wild-type CFTR expressed in FRT cells coexpressing YFP-H148Q assessed as inhibition of cAMP agonist-induced iodide influx after 45 mins by fluorescence plate-reader analysis; format: functional, cell-based
[2] = Metabolic stability of the compound in rat liver microsomes assessed as disappearance of compound after 30 mins by LC/MS analysis in presence of NADPH; format: ADME, Microsome; conditions: read-out: Drug metabolism
How it was run: (§1)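 Compound at 5 µM was incubated with rat liver microsomes (1 mg protein/mL) in 100 mM potassium phosphate at 37 °C, with 0 or 1 mM NADPH. Samples were chilled, extracted with ethyl acetate, dried and taken up in mobile phase. Analysis was reverse-phase C18 LC/MS on a 5–95% acetonitrile gradient with negative ion detection.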

[3] = Solubility of the compound in aqueous phosphate buffer at pH 7.4; format: physicochemical
How it was run: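 Solubility was measured in aqueous phosphate buffer at pH 7.4.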

[4] = tested on: Kidney; test: Inhibition of 8-Br-cAMP-induced renal cystogenesis in mouse embryonic kidney organ culture model after 5 days by inverted microscopic analysis; format: functional, tissue-based; conditions: 120 h
[5] = Solubility of the compound in albumin free saline; format: physicochemical; conditions: buffer
[6] = tested on: Liver microsomes; test: Metabolic stability of the compound in rat liver microsomes assessed as disappearance of compound after 30 mins by LC/MS analysis in absence of NADPH; format: ADME, Microsome; conditions: 0.5 h; how it was run: as §1

Chain of Cystic fibrosis transmembrane conductance regulator (P13569 whole entry): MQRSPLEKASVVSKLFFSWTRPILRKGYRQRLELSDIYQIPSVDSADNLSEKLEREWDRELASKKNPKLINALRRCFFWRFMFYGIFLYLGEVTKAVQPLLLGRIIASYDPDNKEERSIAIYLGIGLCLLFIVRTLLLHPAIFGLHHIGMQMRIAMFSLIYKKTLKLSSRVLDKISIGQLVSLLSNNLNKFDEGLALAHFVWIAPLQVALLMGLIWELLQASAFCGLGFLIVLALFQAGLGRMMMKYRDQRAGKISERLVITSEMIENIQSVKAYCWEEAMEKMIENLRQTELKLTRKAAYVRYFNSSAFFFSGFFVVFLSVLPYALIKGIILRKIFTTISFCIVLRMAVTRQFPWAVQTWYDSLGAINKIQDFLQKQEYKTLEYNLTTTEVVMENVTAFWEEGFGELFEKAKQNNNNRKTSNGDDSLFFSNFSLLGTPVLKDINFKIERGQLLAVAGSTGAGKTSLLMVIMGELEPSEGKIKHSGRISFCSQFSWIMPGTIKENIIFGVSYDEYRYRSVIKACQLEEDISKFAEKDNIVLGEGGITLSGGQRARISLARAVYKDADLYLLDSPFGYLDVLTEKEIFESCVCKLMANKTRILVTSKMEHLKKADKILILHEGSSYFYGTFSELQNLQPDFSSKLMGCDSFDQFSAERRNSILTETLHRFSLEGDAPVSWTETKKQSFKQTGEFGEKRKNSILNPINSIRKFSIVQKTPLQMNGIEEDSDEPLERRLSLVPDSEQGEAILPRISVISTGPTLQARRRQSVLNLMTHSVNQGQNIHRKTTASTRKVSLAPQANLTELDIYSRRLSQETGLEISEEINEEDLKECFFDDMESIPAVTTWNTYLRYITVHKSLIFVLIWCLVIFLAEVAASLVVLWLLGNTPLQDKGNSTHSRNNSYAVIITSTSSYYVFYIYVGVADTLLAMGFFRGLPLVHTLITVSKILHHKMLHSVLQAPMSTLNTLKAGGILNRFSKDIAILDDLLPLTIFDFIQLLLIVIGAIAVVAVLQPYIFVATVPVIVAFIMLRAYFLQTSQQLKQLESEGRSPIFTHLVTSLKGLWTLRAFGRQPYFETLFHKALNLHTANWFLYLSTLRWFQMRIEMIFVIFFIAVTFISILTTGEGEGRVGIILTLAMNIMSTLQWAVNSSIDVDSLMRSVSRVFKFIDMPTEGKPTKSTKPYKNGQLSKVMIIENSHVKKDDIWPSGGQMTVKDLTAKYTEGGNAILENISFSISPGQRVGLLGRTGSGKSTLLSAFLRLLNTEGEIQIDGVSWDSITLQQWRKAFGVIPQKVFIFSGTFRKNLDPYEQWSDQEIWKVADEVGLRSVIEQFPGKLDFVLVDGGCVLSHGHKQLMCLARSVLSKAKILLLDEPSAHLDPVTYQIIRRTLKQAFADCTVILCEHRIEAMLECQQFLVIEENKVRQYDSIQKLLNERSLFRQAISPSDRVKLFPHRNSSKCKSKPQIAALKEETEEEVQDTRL

Row | IC50 [1] | SMILES | other results
1 | Not Active | CC(=O)N1c2ccccc2-n2c(-c3ccccc3)c3c(=O)n(C)c(=O)n(C)c3c2C1c1ccc(C)o1 (configuration not stated) | 
2 | Not Active | Cc1ccc(C2c3c4c(c(-c5ccccc5)n3-c3ccccc3N2C(=O)CCl)c(=O)n(C)c(=O)n4C)o1 (configuration not stated) | 
3 | Not Active | Cn1c(=O)c2c(-c3ccccc3)n3c(c2n(C)c1=O)C(c1ccc(-c2ccccc2)o1)Nc1ccccc1-3 (configuration not stated) | 
4 |  | Cn1c(=O)c2c(-c3ccccc3)n3c(c2n(C)c1=O)C(c1ccc(Br)o1)Oc1ccc(C(=O)O)cc1-3 (configuration not stated) | metabolised at 0.5 h [2]: < 5%; solubility [3]: 17 µM (≈ 9.32 µg/mL); IC50 [4]: 0.1 µM
5 |  | Cc1ccc(C2Nc3ccccc3-n3c(-c4ccccc4)c4c(=O)n(C)c(=O)n(C)c4c32)o1 (configuration not stated) | metabolised at 0.5 h [2]: 60%; solubility [5]: < 2 µM; Stability [6]: Stable
6 | Not Active | Cc1ccc(C2c3c4c(c(-c5ccccc5)n3-c3ccccc3N2S(C)(=O)=O)c(=O)n(C)c(=O)n4C)o1 (configuration not stated) | 
7 | Not Active | Cn1c(=O)c2c(-c3ccccc3)n3c(c2n(C)c1=O)C(c1ccc(CO)o1)Nc1ccccc1-3 (configuration not stated) | 
8 | Not Active | Cn1c(=O)c2c(-c3ccccc3)n3c(c2n(C)c1=O)C(c1cc2ccccc2o1)Nc1ccccc1-3 (configuration not stated) | 

Source: ChEMBL document CHEMBL1828512, “Potent, metabolically stable benzopyrimido-pyrrolo-oxazine-dione (BPO) CFTR inhibitors for polycystic kidney disease” (J Med Chem, 2011)
